Bioassay records: PubChem BioAssay, several laboratories
PG9 Ab binder – PG9 antibody binding by small molecule | AID 624416 | inhibition, % at 6.7 µM | 360,000 tested, 0.43% active | TR-FRET gp120-PG9 antibody binding; in the data active means inhibition above about 8.5%
VLA-4 inh – inhibition in a human VLA-4 binding assay | VLA-4 expressing cells, ligand binding flow cytometry | AID 2557 | P13612 | 330,000 tested, 0.2% active | inhibition, % (about 7 µM as worked out from the volumes in the protocol); in the data active means inhibition above about 50%
NR2E3 ag-1 – activates human NR2E3 receptor; Q9Y5X4; CHO-S Gal4-NCOR/VP16-NR2E3 two-hybrid, luciferase; inhibition of corepressor binding, % at 3.98 µM; 360,000 tested, 0.35% active; AID 602229;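 active means inhibition above the mean of all tested compounds plus 3 SD, cut at about 70% in these data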;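 further: 0% = DMSO with NR2E3 transfected cells and 100% = cells lacking NR2E3 construct; higher means lower luciferase signal from less NR2E3 corepressor binding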
Rev-erbA mod – modulates human Rev-erb alpha binding to DNA. Rev-erbα–FITC-DNA binding, fluorescence polarization, 90 min. P20393. activity, % at 10 µM. 370,000 tested, 0.79% active. AID 1259318;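 active means activity above about 14%, limit read from the data; passing the limit was not always enough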;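 further: 0% = DMSO wells with 35 nM protein and 100% = DMSO wells with 750 nM protein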
Target sequence (P20393 whole entry, looked up): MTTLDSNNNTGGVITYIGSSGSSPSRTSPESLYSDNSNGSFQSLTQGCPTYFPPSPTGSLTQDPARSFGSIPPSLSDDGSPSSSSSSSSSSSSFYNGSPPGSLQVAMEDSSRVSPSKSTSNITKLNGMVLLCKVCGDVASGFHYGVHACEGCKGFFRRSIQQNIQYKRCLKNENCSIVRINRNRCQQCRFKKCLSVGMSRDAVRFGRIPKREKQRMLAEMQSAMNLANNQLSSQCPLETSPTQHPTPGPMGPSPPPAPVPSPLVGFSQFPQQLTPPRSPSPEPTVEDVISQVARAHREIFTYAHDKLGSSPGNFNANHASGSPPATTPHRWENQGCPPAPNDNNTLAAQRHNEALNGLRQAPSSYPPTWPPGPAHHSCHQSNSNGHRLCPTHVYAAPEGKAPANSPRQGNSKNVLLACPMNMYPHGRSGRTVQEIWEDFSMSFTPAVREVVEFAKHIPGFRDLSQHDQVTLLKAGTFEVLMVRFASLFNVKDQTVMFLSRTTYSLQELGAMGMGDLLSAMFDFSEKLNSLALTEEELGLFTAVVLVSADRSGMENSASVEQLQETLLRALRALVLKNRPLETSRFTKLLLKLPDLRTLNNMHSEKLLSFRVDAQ
NR2E3 ag-2 – activates human photoreceptor nuclear receptor NR2E3; GST-NR2E3/biotin-RetCOR TR-FRET, 1536-well; Q9Y5X4; 320,000 tested, 0.12% active; inhibition of corepressor binding, % at 4.78 µM;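 active means percent inhibition above the cutoff of mean plus 3 SD of all tested compounds, set per screening campaign, cut at about 20% in these data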;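 further: 0% = DMSO wells and 100% = biotin wells as full block of FRET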
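System: GST-tagged NR2E3 plus biotinylated RetCOR corepressor; Buffer or medium: pH 7.5 Tris-based buffer; Probe or stimulus: RetCOR corepressor, biotinylated, 7 nM; Doses: compound at 4.8 µM, single dose; Schedule: 5 h incubation at 4 °C; Technique: time-resolved FRET; Evaluation: percent inhibition of TR-FRET ratio; Replication: one well per compound, singlicate testing.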
NR1D1 mod conf – Rev-erb alpha (human) modulation, hit confirmation; shares compounds with Rev-erbA mod; Rev-erb alpha FITC-DNA binding, fluorescence polarization, 90 min; activation, % at 25 µM; 3,000 tested, 61% active; AID 1259319;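 active means activation at or above a set limit, or at least 3 SD above the negative control mean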;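 further: 0% = 35 nM protein with DMSO and 100% = 750 nM protein high control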
RORg counter – counter-screen for Rev-erb alpha modulators: RORgamma DNA binding | shares compounds with Rev-erbA mod | purified RORgamma protein-FITC-DNA binding, fluorescence polarization | IC50, µM | 910 tested, 8% active | AID 1259320;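 active means Compounds whose fitted half-maximal concentration for disrupting protein-DNA binding is below 10 micromolar; the record names Rev-erb in its text, so the target is in doubt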
Numbers without * were called inactive; i = inactive; · = not tested or not shown. Rows were chosen to be rich in hits. Some 1.6% of all compounds tested hit in one or more screens of this group.

SMILES | PG9 Ab binder | VLA-4 inh | NR2E3 ag-1 | Rev-erbA mod | NR2E3 ag-2 | NR1D1 mod conf | others
Cc1ccc(S(=O)(=O)N2CCN(c3ncnc4scc(-c5ccc(F)cc5)c34)CC2)cc1 | -1 | -1 | -28 | 24* | -5 | 6
Cc1cc(-c2nnc3sc(-c4ccc(Cl)cc4Cl)nn23)n[nH]1 | 6 | 0 | -18 | 45* | 3 | 40* | RORg counter=>40
COc1ccc(-c2nnc3n2N=C(C)CS3)cc1 | -5 | 20 | -3 | -3 | 0 | ·
CCN(c1ccccc1)S(=O)(=O)c1ccc(C(=O)Nc2nnc(COC)o2)cc1 | 0 | 25 | 20 | -5 | 4 | ·
CC1(C(=O)NS(=O)(=O)c2cccc(OC(F)F)c2)CCN1C(=O)CC(c1ccccc1)c1ccccc1 (stereo not drawn) | -1 | · | -4 | -8 | · | ·
COc1ccc(C2=NN(C(=O)COc3ncnc4ccccc34)C(c3ccco3)C2)cc1 (stereo not drawn) | -1 | 8 | 27 | 31* | 1 | 6
COc1ccc(C2CC(c3cccs3)=NN2C(=O)CSC2=NCCS2)cc1 (stereo not drawn) | -3 | -11 | -59 | 14* | 0 | 2
Cc1ccc(C(=O)Oc2ccc(-c3nccc(-c4ccccn4)n3)cc2)cc1 | 1 | 24 | -61 | 20* | 2 | 15
COc1ccc(CC(=O)NC(C)c2nnc(SCC(=O)c3ccc(OC)cc3)n2C)cc1 (stereo not drawn) | -2 | -3 | -13 | 1 | 2 | ·
CCOC(=O)C1CCN(c2c(-c3ccccc3)c3cc(Cl)ccc3[nH]c2=O)CC1 | -1 | -15 | 27 | 37* | -3 | 8
COc1ccc(C(=O)c2c(-c3ccc(OC)cc3)oc3ccc(-c4cc(OC)c(OC)c(OC)c4)cc23)cc1 | 1 | 0 | -27 | 13 | -5 | ·
C[n+]1ccccc1/C=C1\Sc2ccccc2N1CCO | -2 | -44 | -24 | 3 | 2 | ·
OC(c1ccccc1)C(NCCNCc1ccccc1)c1ccccc1 (stereo not drawn) | -2 | · | 12 | -1 | · | ·
COc1ccc(-c2c(C#Cc3ccsc3)c3cc(-c4ccc(C(N)=O)cc4)ccc3n2C)cc1 | -1 | -11 | 13 | -2 | · | ·
COC(=O)c1sc2nc3c(cc2c1N)C(=O)CC(C)(C)C3 | -2 | -1 | -5 | 70* | 5 | 44* | RORg counter=>40
Cc1ccc(S(=O)(=O)CCC(=O)OCc2nnc(-c3ccccc3)o2)cc1 | -1 | 7 | -22 | -5 | · | ·
COc1cc(/C=C2\SC(=O)N(CCNC(=O)c3sc4cc(F)ccc4c3Cl)C2=O)cc(OC)c1OC | 1 | 2 | -25 | 72* | 2 | 32* | RORg counter=i
Cc1ccccc1Cn1cc(S(=O)(=O)c2ccc(C(C)C)cc2)c(=O)c2cc3c(cc21)OCO3 | 0 | 2 | -26 | 40* | 4 | 21*
CCOc1ccc(-c2nnc3ccc(SCC(=O)Nc4nc5ccc(C)cc5s4)nn23)cc1 | 2 | -18 | -2 | 34* | 2 | 34* | RORg counter=>40
COc1cc(/C=N/NC(=O)c2c(C)nc3ccc(Cl)cn23)cc(OC)c1OC | 1 | 0 | -7 | 50* | · | 47* | RORg counter=>40
O=C(Nc1cccc(-c2nc3ncccc3o2)c1)c1sc2cc(Cl)ccc2c1Cl | -1 | 3 | -30 | 31* | 8 | 17*
FC(F)(F)c1cc(-c2ccccn2)nc2cc(-c3ccccc3)nn12 | 0 | 11 | -5 | 45* | 2 | 24*
COc1ccc(NC(=O)COc2ccc(Br)cc2)c(OC)c1 | 2 | 3 | -9 | 8 | -1 | ·
COc1ccc(-c2sc3cc4c(cc3c2-c2ccc3c(c2)OCCO3)OCO4)cc1 | 0 | 11 | -26 | 18* | · | 2
CCCn1c(N)c(C(=O)CSc2nc(C)nc3sc(C)c(C)c23)c(=O)[nH]c1=O | 0 | -10 | 3 | 35* | -4 | 61* | RORg counter=i
SMILES | PG9 Ab binder | VLA-4 inh | NR2E3 ag-1 | Rev-erbA mod | NR2E3 ag-2 | NR1D1 mod conf | others
COc1cccc2c1C(=O)C=C(C)C2=O | -1 | -85 | -65 | 1 | -19 | ·
CC(=O)NN1C(=O)/C(=C\c2ccc(O)cc2)SC1=S | -6 | -8 | 19 | 20* | -5 | 19*
COc1ccc(CNC(=O)CSc2nnnn2C)cc1OC | -2 | 10 | -4 | 31* | -2 | -2
Cc1ccc(NC(=O)c2ccc([N+](=O)[O-])o2)c(C)c1 | -2 | -10 | 38 | -1 | 0 | ·
O=C1CCC[C@H]2C[C@H](NCc3ccc(Cl)cc3)CC[C@]23CCCN13 | · | · | · | 0 | · | ·
CC(C)(C)c1ccc(-c2nnc(SCC(=O)Nc3ccc4cn[nH]c4c3)n2-c2ccc(Cl)cc2)cc1 | · | · | · | -3 | · | ·
Cc1ccc(NC(=O)c2cc(N3C(=O)CCC3=O)ccc2N2CCOCC2)cc1 | 1 | 9 | 3 | -2 | 2 | ·
N#C/C(=C/c1ccc(N2CCOCC2)o1)C(=O)Nc1ccccc1 | -16 | · | -134 | 53* | · | 26*
CN(C)c1ccc(P(=O)(Nc2cccc(C(F)(F)F)c2)N2CCOCC2)c(NC(=O)c2cccs2)c1 (stereo not drawn) | 1 | -3 | 3 | 33* | 4 | 2
Cc1ccc(C(=O)Nc2nnc(-c3ccc(C(C)(C)C)cc3)s2)cc1 | -1 | 0 | -31 | 26* | 1 | 3
Cc1ccc(NC(=O)CCN2CCC(C(N)=O)CC2)cc1 | 0 | 11 | 10 | 1 | 4 | ·
CCOc1cc(/C=C2/C(=N)N3C=CSC3=NC2=O)ccc1OCCCOc1ccccc1C | -1 | -14 | -24 | 18* | 3 | 5
CC(C)C(=O)Nc1ccc(N2CCN(C(=O)c3cccs3)CC2)cc1 | -3 | -3 | -8 | 5 | 3 | ·
O=C(NC(c1ccc(F)cc1)c1ccc2ccccc2n1)C1CCN(Cc2cccc(C(F)(F)F)c2)CC1 (stereo not drawn) | 1 | · | 17 | -3 | · | ·
Cc1ccc(C)c(NC(=O)CN(C)C(=O)c2cccc(S(=O)(=O)N3CCCC3)c2)c1 | 1 | · | 14 | 3 | · | ·
CC(Oc1ccc(Cl)cc1Cl)c1ccnc(N)n1 (stereo not drawn) | -3 | 7 | 1 | 4 | -2 | ·
Cc1cc2cc3c(=O)[nH]c(=O)[nH]c3nc2cc1C | 0 | -5 | · | 33* | 2 | 41* | RORg counter=>40
CC(C)(C)OC(=O)NCc1ccccc1/C=C/S(=O)(=O)NCCc1ccccc1 | · | · | · | -5 | · | ·
CCCc1nnc(NC(=O)CCC(=O)Nc2ccc(Br)cc2)s1 | -1 | -1 | 3 | 0 | 1 | ·
CSc1nc(N)c(C(=O)NC2CCCCC2)s1 | -1 | -8 | -23 | 23* | 0 | -10
Nc1ccc(N=Nc2ccccc2)cc1[N+](=O)[O-] | -1 | · | -80 | 11 | · | ·
